# Results: PubChem BioAssay
# The source made the active and inactive calls.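 The calls were made as follows, unless noted: active = NADPH fluorescence slope more negative than the mean of all samples by about 3 SD, 99.7% confidence; inactive = the rest.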
# Key:
# [1] = inhibitors of TNFa-induced NFkB p65 translocation, primary screen, imaging, HUVEC, MLSMR starter and 10KST1 sets (AID 438;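 active = inhibition above 20% together with a positive visual image hit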;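 also: compound added about 3h40 before a 20 min TNFalpha stimulation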;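 as to inhibition: signal is the nuclear over cytoplasmic p65 intensity ratio per well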); details: HUVEC TNFa-induced p65 nuclear translocation; cell count: measured here: nuclei count (cytotoxicity indicator), at 2.08 µM; inhibition: at 2 µM, stronger effect = higher value, 0% TNFa-plus-vehicle, 100% no-TNFa wells
# [2] = reduction of polyQ htt aggregates in cells – imaging, exon1htt(103Q)mCFP cells, high-content imaging, primary screen (AID 483;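 active = visual image review flags a hit and inhibition of aggregation exceeds 20%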;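 also: compound exposure lasted 3 days before fixation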;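 as to nuclei count: percent of the per-plate median nuclei count of sample wells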); details: exon1htt(103Q)mCFP cell line, aggregate imaging, at 2 µM; inhibition of aggregation: stronger effect = higher value; nuclei count: measured here: cell count, toxicity
# [3] = endothelial E-selectin expression blockers – imaging, HUVEC, immunofluorescence, MLSMR starter and 10KST1 sets, primary screen (AID 487;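 active = visually confirmed hit in the image check and inhibition above 20%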;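 as to inhibition: signal is fraction of cell area covered by stained E-selectin grains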;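 as to nuclei count: 100% = median nuclei count of all wells on the same plate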); details: HUVEC TNFalpha-induced E-selectin immunofluorescence imaging, at 2 µM; inhibition: stronger effect = higher value; nuclei count: measured here: cell number, toxicity
# [4] = target: Voltage-gated potassium channel subunit beta-2 (Rattus norvegicus) (UniProt P62483); experiment: inhibitors of rat Kvbeta2 reductase activity – biochemical, NADPH fluorescence, primary screen (AID 622;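 active = fluorescence slope higher than the sample average by over 3 SD, cut at about -0.22 in these data, passing the limit was not always enough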;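 also: slope of raw intensity against log time taken from 70 to 1610 s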); details: recombinant KvBeta, 4-cyanobenzaldehyde reduction, at 10 µM, stronger effect = higher value
# Sequence of Voltage-gated potassium channel subunit beta-2 (Rattus norvegicus) (P62483 whole entry, looked up): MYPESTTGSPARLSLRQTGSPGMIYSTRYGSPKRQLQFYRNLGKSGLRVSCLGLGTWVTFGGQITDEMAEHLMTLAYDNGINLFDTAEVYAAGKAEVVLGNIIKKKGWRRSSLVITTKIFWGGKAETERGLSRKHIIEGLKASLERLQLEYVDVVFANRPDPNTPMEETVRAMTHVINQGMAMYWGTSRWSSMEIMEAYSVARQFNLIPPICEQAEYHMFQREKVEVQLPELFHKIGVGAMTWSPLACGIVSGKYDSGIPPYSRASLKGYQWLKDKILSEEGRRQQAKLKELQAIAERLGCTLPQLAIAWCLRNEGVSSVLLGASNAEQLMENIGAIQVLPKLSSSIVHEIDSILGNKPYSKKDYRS
# [5] = target: Voltage-gated potassium channel subunit beta-2 (Rattus norvegicus) (UniProt P62483); experiment: enhancers of rat Kvbeta2 NADPH turnover – biochemical, NADPH fluorescence, primary screen (AID 623); details: Recombinant KvBeta, NADPH fluorescence decrease slope, 10 min; at 10 µM; stronger effect = lower value;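 also: fluorescence intensity change per second fitted from 20 to 320 s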
# [6] = target: Alpha-2C adrenergic receptor (Homo sapiens) (UniProt P18825); experiment: compounds altering alpha2C-coupled GIRK flux – cell-based, HEK293 alpha2C/GIRK1/2, thallium flux, primary screen (AID 624;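 active = fluorescence slope after compound addition differing from the mean of all screened samples at 99.7% confidence, in either direction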;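 also: slope of fluorescence ratio to pre-addition baseline per second over 15 to 24 s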); details: thallium flux BTC fluorescence, at 10 µM, actives lie on both sides
# Sequence of Alpha-2C adrenergic receptor (Homo sapiens) (P18825 whole entry, looked up): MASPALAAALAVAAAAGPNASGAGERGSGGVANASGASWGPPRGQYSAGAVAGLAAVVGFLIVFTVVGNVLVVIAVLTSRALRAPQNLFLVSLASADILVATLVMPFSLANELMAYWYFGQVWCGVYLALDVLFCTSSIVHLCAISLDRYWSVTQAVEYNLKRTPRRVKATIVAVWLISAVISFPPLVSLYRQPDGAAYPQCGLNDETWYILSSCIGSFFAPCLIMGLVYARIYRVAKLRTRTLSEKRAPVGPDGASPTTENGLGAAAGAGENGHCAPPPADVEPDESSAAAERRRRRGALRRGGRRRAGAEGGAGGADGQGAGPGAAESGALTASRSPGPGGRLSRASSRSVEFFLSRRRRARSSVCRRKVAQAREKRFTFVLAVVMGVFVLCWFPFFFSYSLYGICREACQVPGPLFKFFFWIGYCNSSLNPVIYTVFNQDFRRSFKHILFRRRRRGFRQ
# [7] = inhibitors of larval lipid processing in zebrafish, primary screen, whole organism, PED6 fluorescence, gall bladder and intestine (AID 686;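 active = a full or partial loss of lipid-probe fluorescence in the fish gall bladder, intestine or both, judged by eye; inactive = no fluorescence loss, or compound toxic to the fish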;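 also: larvae 5 to 7 days old with five fish per well; signal comes from phospholipase A2 cleavage of quenched PED6 carried via bile; overnight exposure to compound and PED6 before scoring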); details: Zebrafish larvae PED6 lipid processing, fluorescence scoring; screened at 20 µM (by protocol)
# Summary of the method: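 Test system – live zebrafish larvae aged 5-7 days, whole organism · Buffer or medium – E3 fish medium · Reagent – quenched phospholipase substrate PED6, 100 nM final, ingested by larvae · Doses – 20 µM single dose · Incubation – overnight compound and PED6 incubation · Technique – visual fluorescence microscopy scoring of gall bladder, gut · Read-out basis – visual per-well fluorescence inhibition score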
# [8] = blockers of RIG-like receptor reporter activation – cell-based, Sendai virus stimulus, luciferase, 10K MLSCN set, TLR/RLR signaling modifier project, primary screen (AID 602276;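 active = inhibition at or above 50% at 10 µM; inactive = inhibition below 50%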;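 also: firefly luciferase from ISG56 promoter only with Renilla not read in this screen; 0% = Sendai virus plus DMSO and 100% = medium plus DMSO without virus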); details: HEK293 RL24 IRF3 luciferase reporter, at 10 µM, stronger effect = higher value
# [9] = TLR3 IRF3 reporter activation blockers – cell-based, poly I:C stimulus, luciferase, 10K MLSCN set, primary screen (AID 602277;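 active = inhibition of the reporter signal at or above 50%; inactive = inhibition below 50%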); details: HEK293-TLR3 RL24 IRF3 luciferase reporter, at 10 µM, stronger effect = higher value
SMILES,cell count [1],inhibition [1],inhibition of aggregation [2],nuclei count [2],inhibition [3],nuclei count [3],fluorescence slope [4],NADPH fluorescence slope [5],slope [6],outcome [7],inhibition [8],inhibition [9]
c1ccc(-c2nc3cnccn3c2Nc2ccc3c(c2)OCCO3)cc1,606,-36.1% (inactive),11.9% (inactive),101%,-20.7% (inactive),110%,-0.202 (inactive),-6.7e-06 (inactive),0.00431 (inactive),inactive,8.91% (inactive),11.5% (inactive)
Cc1ccc(NC(=O)CSc2nnc(-c3ccc(S(=O)(=O)N4CCOCC4)cc3)n2C)cc1,740,-0.2% (inactive),0.9% (inactive),87%,9.3% (inactive),111%,-0.384 (inactive),-7.3e-05 (inactive),0.00534 (inactive),inactive,4.24% (inactive),4.26% (inactive)
CCOC(=O)Nc1ccc2c(c1)N(C(=O)CCN1CCOCC1)c1ccccc1S2,313,-2.1% (inactive),32.1% (inactive),100%,3% (inactive),104%,-0.37 (inactive),-6.8e-05 (inactive),0.00608 (inactive),inactive,6.28% (inactive),18.1% (inactive)
COc1ccc(Cl)cc1NC(=O)CSc1nncn1-c1cccnc1,391,-10.2% (inactive),25.6% (inactive),58.8%,60.5% (active),93.1%,-0.296 (inactive),1.5e-05 (inactive),0.00524 (inactive),inactive,15.1% (inactive),22.7% (inactive)
CC(C)NC(=O)c1ccccc1NC(=O)CCS(=O)(=O)Cc1ccccc1,560,6.6% (inactive),-10% (inactive),108%,-26% (inactive),107%,-0.516 (inactive),2.6e-05 (inactive),0.00472 (inactive),inactive,-21.6% (inactive),-8.53% (inactive)
CN(C)c1nc(Oc2ccc(N)cc2)nc(N(C)C)n1,362,2.1% (inactive),15.5% (inactive),94.2%,27% (inactive),92%,-0.379 (inactive),-7.9e-05 (inactive),0.00462 (inactive),inactive,-1.54% (inactive),-2.53% (inactive)
CCC1(C)Cc2c(sc3nc(SCC(=O)O)[nH]c(=O)c23)CO1 (centres undefined),549,-14.6% (inactive),-5% (inactive),114%,-41% (inactive),104%,-0.391 (inactive),-1.8e-05 (inactive),0.00549 (inactive),inactive,1.92% (inactive),7.26% (inactive)
CSc1ccc(-c2cc(=O)c3ccccc3o2)cc1,620,-10.5% (inactive),-54.9% (inactive),8.7%,-108% (inactive),139%,-0.00698 (active),1.2e-05 (inactive),0.00442 (inactive),inactive,-21% (inactive),-41.6% (inactive)
COc1ccc(/C=N/n2c(SC)nnc2-c2ccccc2)cc1C,384,-0.9% (inactive),6.2% (inactive),103%,-68.1% (inactive),117%,-0.384 (inactive),-2e-05 (inactive),0.00536 (inactive),inactive,2.46% (inactive),-2.96% (inactive)
CC1Oc2ccccc2N(CC(=O)NCc2cccs2)C1=O (centres undefined),787,1.6% (inactive),2.2% (inactive),91.4%,-146% (inactive),120%,-0.448 (inactive),-6e-05 (inactive),0.00433 (inactive),active; weak signal in gallbladder only,-0.51% (inactive),-12.6% (inactive)
Cc1nnc(NC(=O)CCC(=O)N2CCC(C)CC2)s1,355,-2% (inactive),-13.9% (inactive),119%,-84.2% (inactive),120%,-0.465 (inactive),-4.6e-05 (inactive),0.0059 (inactive),inactive,12.2% (inactive),14% (inactive)
CCOC(=O)c1nnc2ccnn2c1N,529,6.8% (inactive),-6.1% (inactive),108%,-120% (inactive),111%,-0.448 (inactive),-0.000165 (inactive),0.00514 (inactive),inactive,8.28% (inactive),16.2% (inactive)
O=C(Nc1nnc(C2CCCC2)s1)C1CCN(S(=O)(=O)c2ccc(Cl)cc2)CC1,349,0% (inactive),18.7% (inactive),85.1%,-83.1% (inactive),104%,-0.345 (inactive),-1.7e-05 (inactive),0.00671 (inactive),inactive,13.4% (inactive),6.21% (inactive)
CCCCOC(=O)Nc1nccs1,690,-2.6% (inactive),4.5% (inactive),116%,-53.6% (inactive),116%,-0.404 (inactive),-3.3e-05 (inactive),0.00518 (inactive),inactive,-8.28% (inactive),-28.8% (inactive)
CCOC(=O)c1oc2cc(OCC(N)=O)ccc2c(=O)c1-c1ccc(OC)c(OC)c1,411,8.1% (inactive),-10.4% (inactive),106%,-114% (inactive),102%,-0.445 (inactive),-0.000137 (inactive),0.0045 (inactive),inactive,19.4% (inactive),22.5% (inactive)
CCc1nnc(NC(=O)CSc2nc(-c3ccc(OC)cc3)ns2)s1,203,-10.4% (inactive),-17.4% (inactive),82%,-32.2% (inactive),98.7%,-0.408 (inactive),3.8e-06 (inactive),0.00688 (inactive),inactive,-36.8% (inactive),-50.2% (inactive)
COCCNC(=S)c1ccc(OC)cc1,318,4.7% (inactive),1.2% (inactive),121%,-41.9% (inactive),123%,-0.362 (inactive),-7.4e-05 (inactive),0.00489 (inactive),inactive,4.72% (inactive),4.95% (inactive)
c1cncc(C2Nc3ccccc3-c3nc4ccccc4n32)c1 (centres undefined),428,21.8% (active),2.7% (inactive),93.3%,-151% (inactive),116%,-0.37 (inactive),-5.6e-05 (inactive),0.00507 (inactive),inactive,-7% (inactive),-38.6% (inactive)
Nc1cc(N)nc(SCc2ccccc2)n1,371,1.1% (inactive),6.6% (inactive),103%,-26.1% (inactive),108%,-0.499 (inactive),1.3e-05 (inactive),0.00402 (inactive),inactive,-47.8% (inactive),-101% (inactive)
CCOC(=O)C1CCCN(C(=O)Cc2ccc(OC)c(OC)c2)C1 (centres undefined),705,2.6% (inactive),2.1% (inactive),100%,-124% (inactive),104%,-0.443 (inactive),-4.9e-05 (inactive),0.00479 (inactive),inactive,18.6% (inactive),17.7% (inactive)
COc1ccccc1-n1nnnc1SCc1cc2c(cc1Br)OCO2,319,-4.5% (inactive),-1.1% (inactive),90.3%,-168% (inactive),130%,-0.437 (inactive),-4.6e-05 (inactive),0.00645 (inactive),inactive,19.6% (inactive),22.9% (inactive)
O=C(NCCCN1CCN(Cc2ccccc2)CC1)C1CCN(c2nnc(-n3cccc3)s2)CC1,336,-11.8% (inactive),-22.5% (inactive),103%,-119% (inactive),126%,-0.393 (inactive),-5e-05 (inactive),0.00457 (inactive),inactive,-19.7% (inactive),-72% (inactive)
CC1=Nn2c(nnc2-c2ccccc2)SC1,303,-2.7% (inactive),-6.5% (inactive),121%,-19.2% (inactive),108%,-0.374 (inactive),-1.6e-05 (inactive),0.00576 (inactive),inactive,11.5% (inactive),-4.42% (inactive)
COc1cc2c(cc1OC)C(/C(C#N)=N\O)=NC(C)(C)C2,635,-39.6% (inactive),2.8% (inactive),107%,33% (inactive),96.2%,-0.432 (inactive),-2e-05 (inactive),0.0058 (inactive),inactive,13.5% (inactive),13.6% (inactive)
CC(=O)c1ccc(N2CCN(C(=O)c3cc(C)on3)CC2)cc1,319,0% (inactive),18.7% (inactive),102%,40.6% (inactive),80.7%,-0.465 (inactive),-4.5e-05 (inactive),0.00513 (inactive),inactive,2.68% (inactive),-0.354% (inactive)
COC(=O)c1c(NC(=O)CCc2ccc(C)o2)sc(C)c1C,568,6.6% (inactive),7.9% (inactive),79.4%,-69.4% (inactive),91%,-0.294 (inactive),-1.6e-05 (inactive),0.00498 (inactive),inactive,15.7% (inactive),31.1% (inactive)
Cc1nnc(SCCCn2c(N3CCCCC3)nc3c2c(=O)[nH]c(=O)n3C)s1,382,-2.4% (inactive),-17.5% (inactive),109%,-64.9% (inactive),93.7%,-0.458 (inactive),-1.1e-05 (inactive),0.00412 (inactive),inactive,8.32% (inactive),17.6% (inactive)
